From ChEMBL document CHEMBL1153706, “Synthesis of 9-anilinoacridine triazines as new class of hybrid antimalarial agents” (Bioorg Med Chem Lett, 2009)
pIC50: −log10 of the molar value.

What was measured:
Plasmodium falciparum = experiment: Antimalarial activity against chloroquine-sensitive Plasmodium falciparum 3D7 after 72 hrs; assay type: functional, organism-based; conditions: 3D7, 72 h
Summary of the method: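 P. falciparum 3D7 cultured with 0.5% parasitaemia in a 2.5% cell suspension. Compounds are made up as 5 mg/ml DMSO stocks. Twofold serial dilutions (seven concentrations) start at 500 ng/ml, or 25 ng/ml for chloroquine, in duplicate wells. Incubated 72 h, then lysis buffer with SYBR Green I, 1 h at room temperature, fluorescence read. IC50 from non-linear regression dose–response curves.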

[1] = Selectivity index, ratio of IC50 for african green monkey (Cercopithecus aethiops) Vero cells to IC50 for chloroquine-sensitive Plasmodium falciparum 3D7; assay type: toxicity, cell-based; conditions: read-out: Ratio IC50
Summary of the method: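 Ratio of the Vero IC50 to the 3D7 IC50. Vero monkey kidney […] cells at 1 × 10⁴ cells/well exposed to varying compound concentrations for 72 h, MTT read-out, IC50 from non-linear regression. The 3D7 IC50 comes from a 72 h SYBR Green I fluorescence assay using twofold serial dilutions from 500 ng/ml.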

Plasmodium yoelii = experiment: Antimalarial activity against chloroquine-resistant Plasmodium yoelii N67 infected in Swiss mice (Mus musculus) assessed as suppression of parasitaemia at 100 mg/kg, peroral for 4 days; assay type: functional; conditions: N67, 96 h, route oral
Summary of the method: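 Swiss mice (22 2 g), groups of five, inoculated with 1 × 10⁶ parasitized RBC on day 0; dosed once daily days 0–3, orally, 0.1 ml aqueous suspension with a few drops of Tween 80. Parasitaemia read from thin blood smears between days 4 and 6; group mean used for percent suppression versus untreated controls; CQ-treated mice as reference.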

`COc1ccc2nc3cc(Cl)ccc3c(Nc3ccc(Nc4nc(NCCN(C)C)nc(Nc5ccc(F)cc5)n4)cc3)c2c1` showed a pIC50 (Plasmodium falciparum) of 7.40 and a selectivity ratio [1] of 28.1.

Work on `CCN(CC)CCNc1nc(Nc2ccc(F)cc2)nc(Nc2ccc(Nc3c4ccc(Cl)cc4nc4ccc(OC)cc34)cc2)n1` yielded a pIC50 (Plasmodium falciparum) of 7.55, a selectivity ratio [1] of 155 and an inhibition in vivo at 100 mg/kg (Plasmodium yoelii) of 95.4%.

`COc1ccc2nc3cc(Cl)ccc3c(Nc3ccc(Nc4nc(N)nc(Nc5ccc(F)cc5)n4)cc3)c2c1` gave a pIC50 (Plasmodium falciparum) of 6.92 and a selectivity ratio [1] of 37.1.

With `COc1ccc2nc3cc(Cl)ccc3c(Nc3ccc(Nc4nc(Nc5ccccc5)nc(NC5CCCC5)n4)cc3)c2c1` the pIC50 (Plasmodium falciparum) was 7.76 and the selectivity ratio [1] was 5010.

`COc1ccc2nc3cc(Cl)ccc3c(Nc3ccc(Nc4nc(NCCCN5CCOCC5)nc(Nc5ccccc5)n4)cc3)c2c1` showed a pIC50 (Plasmodium falciparum) of 7.82 and a selectivity ratio [1] of 61.4.

Compound `COc1ccc2nc3cc(Cl)ccc3c(Nc3ccc(Nc4nc(NCCCN(C)C)nc(Nc5ccccc5)n4)cc3)c2c1` has a pIC50 (Plasmodium falciparum) of 8.38, a selectivity ratio [1] of 295 and an inhibition in vivo at 100 mg/kg (Plasmodium yoelii) of 95.7%.

Work on `COc1ccc2nc3cc(Cl)ccc3c(Nc3ccc(Nc4nc(NCCCN(C)C)nc(Nc5ccc(F)cc5)n4)cc3)c2c1` yielded a pIC50 (Plasmodium falciparum) of 7.45 and a selectivity ratio [1] of 99.8.

`CCN(CC)CCNc1nc(Nc2ccccc2)nc(Nc2ccc(Nc3c4ccc(Cl)cc4nc4ccc(OC)cc34)cc2)n1` gave a pIC50 (Plasmodium falciparum) of 7.66 and a selectivity ratio [1] of 137.

`COc1ccc2nc3cc(Cl)ccc3c(Nc3ccc(Nc4nc(N)nc(Nc5ccccc5)n4)cc3)c2c1` showed a pIC50 (Plasmodium falciparum) of 7.17 and a selectivity ratio [1] of 448.

`CCN1CCN(c2nc(Nc3ccc(F)cc3)nc(Nc3ccc(Nc4c5ccc(Cl)cc5nc5ccc(OC)cc45)cc3)n2)CC1` gave a pIC50 (Plasmodium falciparum) of 7.18 and a selectivity ratio [1] of 193.

Compound `COc1ccc2nc3cc(Cl)ccc3c(Nc3ccc(Nc4nc(NCCN5CCOCC5)nc(Nc5ccc(F)cc5)n4)cc3)c2c1` has a pIC50 (Plasmodium falciparum) of 7.70, a selectivity ratio [1] of 3090 and an inhibition in vivo at 100 mg/kg (Plasmodium yoelii) of 98.7%.

In the case of `COc1ccc2nc3cc(Cl)ccc3c(Nc3ccc(Nc4nc(NN)nc(Nc5ccccc5)n4)cc3)c2c1`, the pIC50 (Plasmodium falciparum) was 8.37 and the selectivity ratio [1] was 31.4.

For `COc1ccc2nc3cc(Cl)ccc3c(Nc3ccc(Nc4nc(Nc5ccccc5)nc(N5CCN(C)CC5)n4)cc3)c2c1`, the pIC50 (Plasmodium falciparum) was 7.66 and the selectivity ratio [1] was 146.

With `COc1ccc2nc3cc(Cl)ccc3c(Nc3ccc(Nc4nc(NCCN(C)C)nc(Nc5ccccc5)n4)cc3)c2c1` the pIC50 (Plasmodium falciparum) was 8.10, the selectivity ratio [1] was 160 and the inhibition in vivo at 100 mg/kg (Plasmodium yoelii) was 49%.

In the case of `COc1ccc2nc3cc(Cl)ccc3c(Nc3ccc(Nc4nc(NCCCN5CCOCC5)nc(Nc5ccc(F)cc5)n4)cc3)c2c1`, the pIC50 (Plasmodium falciparum) was 7.35 and the selectivity ratio [1] was 1560.

For `CCN1CCN(c2nc(Nc3ccccc3)nc(Nc3ccc(Nc4c5ccc(Cl)cc5nc5ccc(OC)cc45)cc3)n2)CC1`, the pIC50 (Plasmodium falciparum) was 7.72 and the selectivity ratio [1] was 164.

Compound `COc1ccc2nc3cc(Cl)ccc3c(Nc3ccc(Nc4nc(NCCO)nc(Nc5ccccc5)n4)cc3)c2c1` has a pIC50 (Plasmodium falciparum) of 8.02, a selectivity ratio [1] of 755 and an inhibition in vivo at 100 mg/kg (Plasmodium yoelii) of 58.5%.

For `COc1ccc2nc3cc(Cl)ccc3c(Nc3ccc(Nc4nc(Nc5ccc(F)cc5)nc(N5CCN(C)CC5)n4)cc3)c2c1`, the pIC50 (Plasmodium falciparum) was 7.31 and the selectivity ratio [1] was 210.

`COc1ccc2nc3cc(Cl)ccc3c(Nc3ccc(Nc4nc(NCCCO)nc(Nc5ccccc5)n4)cc3)c2c1` gave a pIC50 (Plasmodium falciparum) of 6.44 and a selectivity ratio [1] of 17.4.

`COc1ccc2nc3cc(Cl)ccc3c(Nc3ccc(Nc4nc(NCCN5CCOCC5)nc(Nc5ccccc5)n4)cc3)c2c1` gave a pIC50 (Plasmodium falciparum) of 8.16, a selectivity ratio [1] of 2900 and an inhibition in vivo at 100 mg/kg (Plasmodium yoelii) of 96.6%.

With `CCCCNc1nc(Nc2ccccc2)nc(Nc2ccc(Nc3c4ccc(Cl)cc4nc4ccc(OC)cc34)cc2)n1` the pIC50 (Plasmodium falciparum) was 6.54 and the selectivity ratio [1] was 138.

In the case of `CNc1nc(Nc2ccc(F)cc2)nc(Nc2ccc(Nc3c4ccc(Cl)cc4nc4ccc(OC)cc34)cc2)n1`, the pIC50 (Plasmodium falciparum) was 6.94 and the selectivity ratio [1] was 336.

In the case of `CCN(CC)CCCC(C)Nc1ccnc2cc(Cl)ccc12` (stereo unspecified) [CHLOROQUINE], the inhibition in vivo at 100 mg/kg (Plasmodium yoelii) was 99.9%.
